Test results published in ChEMBL document CHEMBL1126794, “2-(Quinuclidin-3-yl)pyrido[4,3-b]indol-1-ones and isoquinolin-1-ones. Potent conformationally restricted 5-HT3 receptor antagonists” (J Med Chem, 1993).

Experiments:
[1] = target: T1, Serotonin 3 (5-HT3) receptor (Rattus norvegicus, UniProt P35563+Q9JJ16); test: Binding affinity against 5-hydroxytryptamine 3 (5-HT3) receptor in rat brain cortical membranes using radioligand [3H]quipazine; format: cell membranes
T1 sequence (P35563 whole entry): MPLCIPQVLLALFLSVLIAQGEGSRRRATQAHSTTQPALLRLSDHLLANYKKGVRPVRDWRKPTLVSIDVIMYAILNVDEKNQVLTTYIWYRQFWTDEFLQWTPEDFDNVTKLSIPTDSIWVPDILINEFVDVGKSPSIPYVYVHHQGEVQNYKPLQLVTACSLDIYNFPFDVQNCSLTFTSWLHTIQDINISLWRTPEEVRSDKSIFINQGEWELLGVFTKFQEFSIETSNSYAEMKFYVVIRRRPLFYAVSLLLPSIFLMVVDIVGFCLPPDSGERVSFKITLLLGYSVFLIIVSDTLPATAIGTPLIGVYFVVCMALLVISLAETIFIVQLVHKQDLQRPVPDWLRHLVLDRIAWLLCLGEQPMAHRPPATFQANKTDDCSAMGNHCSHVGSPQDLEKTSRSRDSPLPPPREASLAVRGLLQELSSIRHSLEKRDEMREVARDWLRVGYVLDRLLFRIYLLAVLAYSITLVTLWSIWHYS
T1 sequence (Q9JJ16 whole entry): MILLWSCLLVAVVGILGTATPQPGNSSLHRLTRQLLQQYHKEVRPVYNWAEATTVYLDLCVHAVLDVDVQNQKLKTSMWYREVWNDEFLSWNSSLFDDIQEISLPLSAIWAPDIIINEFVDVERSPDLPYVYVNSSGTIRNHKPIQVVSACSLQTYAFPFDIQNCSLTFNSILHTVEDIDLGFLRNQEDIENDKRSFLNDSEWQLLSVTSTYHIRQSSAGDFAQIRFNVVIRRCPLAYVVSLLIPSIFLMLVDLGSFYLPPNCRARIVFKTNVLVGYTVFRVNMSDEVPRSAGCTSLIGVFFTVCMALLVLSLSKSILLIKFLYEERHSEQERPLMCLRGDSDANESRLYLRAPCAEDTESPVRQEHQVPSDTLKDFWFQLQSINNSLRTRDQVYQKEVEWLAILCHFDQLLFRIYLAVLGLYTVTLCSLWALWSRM
How it was run: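 Rat cerebral cortex membranes, washed in 50 mM Tris pH 7.4, incubated 45 min at 25 °C in Tris-Krebs buffer pH 7.4 with 0.3–0.7 nM [3H]quipazine plus 0.1 μM paroxetine. Ten test concentrations from 1e-12 to 1e-4 M. Nonspecific binding defined with 1.0 μM racemic zacopride. Filtration, scintillation counting, IC50 by iterative fit, Ki by Cheng-Prusoff. Means of ≥3 determinations, or of two.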

[2] = test system: Rattus norvegicus; test: Potency to inhibit bradycardiac effect measured by Von Bezold-Jarisch assay in 8 anesthetized rats; format: functional; conditions: read-out: ID50 (the source's name)
How it was run: (§1)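 Male Sprague-Dawley rats, 250–380 g, under urethane (1.5 g/kg ip), with cannulated trachea and femoral veins; heart rate recorded by ECG. Lowest consistent bradycardic dose of 2-methyl-5-HT titrated iv, then given every 12 min. Increasing iv doses given 5 min before each challenge, with saline vehicle group.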

[3] = test system: Rattus norvegicus; test: Potency to inhibit bradycardiac effect measured by Von Bezold-Jarisch assay in 4 anesthetized rats; format: functional; how it was run: as §1
[4] = test system: Rattus norvegicus; test: Potency to inhibit bradycardiac effect measured by Von Bezold-Jarisch assay in 9 anesthetized rats; format: functional; design: ID50: unit not given here; conditions: for ED50: Rattus norvegicus, read-out: ID50 (the source's name); how it was run: as §1
[5] = test system: Rattus norvegicus; test: Potency to inhibit bradycardiac effect measured by Von Bezold-Jarisch assay in 5 anesthetized rats; format: functional; conditions: read-out: ID50 (the source's name); how it was run: as §1
[6] = test system: Canis familiaris; test: Inhibition of emesis induced by peroral administration of cisplatin in 6 dogs at 0.1 mg/kg; format: functional, Canis lupus familiaris; conditions: route oral
How it was run: (§2)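 Single oral pretreatment in dogs (n = 6) by liquid gelatin capsule, 30 min before iv cisplatin at 3 mg/kg. Number of emetic episodes monitored continuously for 5 h after cisplatin. Significance versus control by Dunnett's t test.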

[7] = test system: Canis familiaris; test: Inhibition of emesis induced by peroral administration of cisplatin in 6 dogs at 0.3 mg/kg (p<0.01); format: functional, Canis lupus familiaris; conditions: route oral; how it was run: as §2
[8] = test system: Canis familiaris; test: Inhibition of emesis induced by peroral administration of cisplatin in 6 dogs at 1.0 mg/kg (p<0.01); format: functional, Canis lupus familiaris; conditions: route oral; how it was run: as §2
[9] = test system: Canis familiaris; test: Inhibition of emesis induced by intravenous administration of cisplatin in 6 dogs at 0.01 mg/kg; format: functional, Canis lupus familiaris
How it was run: (§3)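 Dogs, n = 6 per group, given one iv dose of test compound as an aqueous solution through a jugular vein cannula 30 min before iv cisplatin (3 mg/kg). Emetic episodes counted by continuous observation for 5 h after cisplatin. Results given as mean ± value versus control, with significance by Dunnett's t test.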

[10] = test system: Canis familiaris; test: Inhibition of emesis induced by intravenous administration of cisplatin in 6 dogs at 0.03 mg/kg; format: functional, Canis lupus familiaris; how it was run: as §3
[11] = test system: Canis familiaris; test: Inhibition of emesis induced by intravenous administration of cisplatin in 6 dogs at 0.1 mg/kg (p<0.01); format: functional, Canis lupus familiaris; how it was run: as §3
[12] = test system: Canis familiaris; test: Inhibition of emesis induced by intravenous administration of cisplatin in 6 dogs at 0.3 mg/kg (p<0.01); format: functional, Canis lupus familiaris; how it was run: as §3
[13] = test system: Canis familiaris; test: Inhibition of emesis induced by intravenous administration of cisplatin in 6 dogs at 1 mg/kg (p<0.01); format: functional, Canis lupus familiaris; how it was run: as §3
[14] = test system: Canis familiaris; test: Inhibition of emesis induced by peroral administration of cisplatin in 6 dogs at 0.01 mg/kg; format: functional, Canis lupus familiaris; conditions: route oral; how it was run: as §2
[15] = test system: Canis familiaris; test: Inhibition of emesis induced by peroral administration of cisplatin in 6 dogs at 0.03 mg/kg; format: functional, Canis lupus familiaris; conditions: route oral; how it was run: as §2
[16] = test system: Mustela putorius furo; test: Inhibition of emesis induced by peroral administration of cisplatin in 5 ferrets at 0.3 mg/kg (p<0.01); format: functional; conditions: route oral
[17] = test system: Mustela putorius furo; test: Inhibition of emesis induced by peroral administration of cisplatin in 5 ferrets at 0.03 mg/kg; format: functional; conditions: route oral
[18] = test system: Mustela putorius furo; test: Inhibition of emesis induced by peroral administration of cisplatin in 5 ferrets at 0.1 mg/kg (p<0.01); format: functional; conditions: route oral

Cn1cc(C(=O)N[C@@H]2CN3CCC2CC3)c2ccccc21
Ki [1]: 0.398 nM

COc1cc(N)c(Cl)cc1C(=O)N[C@@H]1CN2CCC1CC2
Ki [1]: 0.251 nM

Cn1c2ccccc2c2c(=O)n([C@@H]3CN4CCC3CC4)ccc21
ED50 [2]: 0.13 µg/kg

O=C(N[C@@H]1CN2CCC1CC2)c1c2n(c3ccccc13)CCCCC2
Ki [1]: 5.01 nM

Cc1c(C(=O)NC2CN3CCC2CC3)c2ccccc2n1C (centres undefined)
Ki [1]: 39.8 nM

CCc1cccc(C(=O)N[C@@H]2CN3CCC2CC3)c1C
Ki [1]: 501 nM

Cc1cccc2c(=O)n(C3CN4CCC3CC4)cc(C)c12.Cl (centres undefined)
Ki [1]: 1 nM | ED50 [2]: 0.25 µg/kg

COc1cccc2c1CCN(C1CC3CCC(C1)N3C)C2=O (centres undefined)
Ki [1]: 10 nM

O=C1c2ccccc2CCN1C1CN2CCC1CC2 (centres undefined)
Ki [1]: 10 nM

O=c1c2ccccc2c(-c2ccccc2)cn1[C@@H]1CN2CCC1CC2
Ki [1]: 2.51 nM

COc1cccc2c(=O)n([C@@H]3CN4CCC3CC4)ccc12.Cl
Ki [1]: 0.158 nM | ED50 [2]: 0.03 µg/kg

Cl.O=c1c2cccc3c2c(cn1[C@H]1CN2CCC1CC2)CCC3
Ki [1]: 7.94 nM | ID50 [3]: 2 pKi

COc1cccc2c(=O)n(C3CC4CCC(C3)N4C)ccc12 (centres undefined)
Ki [1]: 2.51 nM

O=c1c2ccccc2ccn1[C@@H]1CN2CCC1CC2
Ki [1]: 3.98 nM

O=C(N[C@H]1CN2CCC1CC2)c1c2n(c3ccccc13)CCCC2
Ki [1]: 12.6 nM

COc1cccc(C(=O)N[C@@H]2CN3CCC2CC3)c1C
Ki [1]: 398 nM

O=c1c2cccc3c2c(cn1[C@H]1CN2CCC1CC2)CC3
Ki [1]: 25.1 nM

COc1ccc2c3c(cn(C4CN5CCC4CC5)c(=O)c13)CCC2 (centres undefined)
Ki [1]: 158 nM

COc1cccc2c1CCN(C1CN3CCC1CC3)C2=O (centres undefined)
Ki [1]: 0.2 nM

CCc1cccc2c(=O)n([C@@H]3CN4CCC3CC4)ccc12.Cl
Ki [1]: 0.2 nM | ED50 [2]: 0.13 µg/kg

Cl.O=c1c2cccc3c2c(cn1[C@@H]1CN2CCC1CC2)CCCC3
Ki [1]: 0.398 nM | ED50 [2]: 0.09 µg/kg

CCc1cccc2c1CCN(C1CN3CCC1CC3)C2=O.Cl (centres undefined)
Ki [1]: 0.2 nM | ED50 [2]: 0.18 µg/kg

O=C1c2cccc3c2[C@@H](CCC3)CN1[C@H]1CN2CCC1CC2
Ki [1]: 3.98 nM

Cl.O=c1c2cccc3c2c(cn1[C@@H]1CN2CCC1CC2)CCC3
Ki [1]: 0.158 nM | ID50 [4]: 0.1

O=C(NC1CN2CCC1CC2)c1c2n(c3ccccc13)CCCC2 (centres undefined)
Ki [1]: 2.51 nM

O=C1c2cccc3c2[C@H](CCC3)CN1[C@H]1CN2CCC1CC2
Ki [1]: 2.51 nM

Cl.O=c1c2cccc3c2c(cn1C1CN2CCC1CC2)CC3 (centres undefined)
Ki [1]: 0.631 nM | ED50 [4]: 0.18 µg/kg

O=c1c2cccc(Cl)c2ccn1[C@@H]1CN2CCC1CC2
Ki [1]: 2.51 nM

COc1ccc2c(=O)n([C@@H]3CN4CCC3CC4)cc3c2c1CCC3
Ki [1]: 12.6 nM

O=c1c2ccccc2ccn1C1CN2CCC1CC2 (centres undefined)
Ki [1]: 10 nM

Cc1cccc2c(=O)n(C3CN4CCC3CC4)ccc12.Cl (centres undefined)
Ki [1]: 0.631 nM | ED50 [2]: 0.1 µg/kg

Cc1cccc2c1CCN([C@@H]1CN3CCC1CC3)C2=O.Cl
Ki [1]: 0.316 nM | ED50 [2]: 0.13 µg/kg

Cc1ccccc1C(=O)NC1CN2CCC1CC2 (centres undefined)
Ki [1]: 631 nM

Cn1cc(C(=O)NC2CN3CCC2CC3)c2ccccc21 (centres undefined)
Ki [1]: 2 nM

O=C(N[C@@H]1CN2CCC1CC2)c1cccc2c1CCCC2
Ki [1]: 200 nM

Cc1cccc(C(=O)N[C@@H]2CN3CCC2CC3)c1C
Ki [1]: 158 nM

CCCc1cn([C@@H]2CN3CCC2CC3)c(=O)c2ccccc12
Ki [1]: 5.01 nM

CN1C2CCC1CC(n1cc3c4c(cccc4c1=O)CCC3)C2 (centres undefined)
Ki [1]: 0.794 nM | ED50 [2]: 0.65 µg/kg

O=c1c2c3ccccc3n3c2c(cn1[C@@H]1CN2CCC1CC2)CCC3
ED50 [4]: 0.05 µg/kg

O=c1c2c3ccccc3n3c2c(cn1[C@H]1CN2CCC1CC2)CCC3
ED50 [5]: > 2.41 µg/kg

O=C1c2cccc3c2[C@@H](CCC3)CN1C1CN2CCC1CC2 (mixture of isomers)
Ki [1]: 0.316 nM

COc1cc(N)c(Cl)cc1C(=O)N[C@H]1CN2CCC1CC2 [(R)ZACOPRIDE]
Ki [1]: 3.16 nM

Cc1nccn1CC1CCc2c(c3ccccc3n2C)C1=O (centres undefined) [ONDANSETRON]
No. of emetic episodes [6]: 10.5 | No. of emetic episodes [7]: 3.17 | No. of emetic episodes [8]: 2 | No. of emetic episodes [9]: 13.33 | No. of emetic episodes [10]: 8.33 | No. of emetic episodes [11]: 4.83 | No. of emetic episodes [12]: 1 | No. of emetic episodes [13]: 1.17 | No. of emetic episodes [14]: 12.67 | No. of emetic episodes [15]: 18.33 | No. of emetic episodes [16]: 4.2 | No. of emetic episodes [17]: 11.2 | No. of emetic episodes [18]: 2.2 | ED50 [4]: 2.6 µg/kg

CN1[C@@H]2CC[C@H]1C[C@@H](OC(=O)c1c[nH]c3ccccc13)C2 [TROPISETRON]
Ki [1]: 2 nM | ED50 [2]: 0.4 µg/kg
